Bioassay records deposited in PubChem by several laboratories.
14-3-3 Bad PPI: disrupts binding of bovine 14-3-3 zeta to phospho-Bad peptide; 220,000 tested, 0.71% active; TR-FRET 14-3-3zeta/Dy647-pBad peptide displacement, 1 h; inhibition, % at 21.7 µM; P63103; AID 781;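 active = inhibition above about 70%, limit read from the data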
Target sequence (P63103 whole entry, looked up): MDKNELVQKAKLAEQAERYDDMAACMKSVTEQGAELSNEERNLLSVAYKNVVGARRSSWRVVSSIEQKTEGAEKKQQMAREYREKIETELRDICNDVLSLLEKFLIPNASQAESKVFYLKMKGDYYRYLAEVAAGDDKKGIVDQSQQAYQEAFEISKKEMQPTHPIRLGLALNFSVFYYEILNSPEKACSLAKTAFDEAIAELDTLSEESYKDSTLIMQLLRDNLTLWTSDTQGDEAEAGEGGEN
PERK inhibitor: inhibitors of human PERK kinase | Q9NZJ5 | AID 1416 | CHO PERK-DD fusion, SEAP luminescence translation reporter | inhibition, % at 5.6 µM | 220,000 tested, 0.17% active;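 active = inhibition above the mean inhibition of all tested compounds plus 3 SD, set separately per screening campaign, cut at about 2.9% in these data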;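 also: PERK kinase domain activated by AP20187 dimerizer at 100 nM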
Hck Nef HTS: inhibitors of human Hck kinase activated by Nef; P08631; AID 463187; inhibition, % at 20 µM; Recombinant Hck-YEEI plus Nef, Z-Lyte FRET kinase assay; 220,000 tested, 0.68% active;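 active = Hck-Nef kinase inhibition above about 50%, limit read from the data; inactive = inhibition below that limit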
Calb biofilm kill: mixture kills Candida albicans biofilm cells; 120,000 tested, 0.02% active; C. albicans biofilm persisters + clotrimazole, fluorescence viability; primary screen in compound mixtures of four per well; inhibition, % at 7.6 µM;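 active = inhibition above 30.3% in the primary screen of four-compound pools, then above 30% when the compound was retested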;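 also: compounds exposed to preformed 24 h biofilms for 48 h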
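Test system: C. albicans biofilms. Buffer or medium: RPMI/MOPS medium, pH 7.0. Timing: 48 h compound exposure at 37 °C. Technique: Alamar Blue fluorescence. Evaluation: percent inhibition of biofilm viability.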
p97 inhibitor: human p97 ATPase inhibition. recombinant p97 ATPase, Kinase-Glo ATP luminescence, 3 h. inhibition, % at 8 µM. 220,000 tested, 0.42% active; in the data active = inhibition above about 15%
eIF4E-4G inh: blocks eIF4E binding to eIF4G; P63073+Q04637; TR-FRET eIF4E-eIF4GI(517-606) binding, 2 h; inhibition, % at 21.7 µM; 220,000 tested, 0.37% active; AID 782;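 active = inhibition above about 30%, limit read from the data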
p97 inh conf: confirmation of human p97 ATPase inhibitors; shares compounds with p97 inhibitor; recombinant p97 ATPase, Kinase-Glo ATP luminescence; inhibition, % at 8 µM; 760 tested, 44% active;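 active = percent inhibition of p97 ATPase above a set limit, the primary screen's mean plus 3 SD, cut at about 15% in these data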
Each line names hits and unclear results; the compound was inactive in the other large screens (follow-up assays come after a bar, where shown). Most compounds without a hit are left out; they make up all but 2.2% or so of the library.

O=C(Cn1ncc(Cl)c(Cl)c1=O)N1CCN(S(=O)(=O)c2ccc3ccccc3c2)CC1	none
COc1cc2c(cc1OC)CN(C(=O)CSc1nc3[nH]ncc3c(=O)n1-c1ccccc1)CC2	p97 inhibitor 20 (no result: Calb biofilm kill) | p97 inh conf inactive
CCCCOC(=O)c1ccc(NC(=O)C(=O)NCCN(C)C)cc1	none
CCc1nnc(NS(=O)(=O)c2ccc(NC(=S)Nc3ccc(F)cc3)cc2)s1	p97 inhibitor 17 | p97 inh conf inactive
COc1ccc(/C=N/NC(=O)c2ccc(N)cc2)cc1Cn1cc([N+](=O)[O-])cn1	p97 inhibitor 20 | p97 inh conf inactive
CCC(=Nc1ccc(N)cc1)C1=C(O)C(C(=O)OC)C(C)(C)CC1=O (stereo not drawn)	p97 inhibitor 15 (no result: Calb biofilm kill) | p97 inh conf inactive
O=C(O[C@@H]1OC2COC(=O)c3cc(O)c(O)c(O)c3-c3c(cc(O)c(O)c3O)C(=O)O[C@@H]([C@H]1O)[C@@H]2O)c1cc(O)c(O)c(O)c1	p97 inhibitor 38 | p97 inh conf 60
Cc1cc(Nc2cc(Cl)cc(Cl)c2)nc(N)n1	none
O=C(Nc1cccc2nsnc12)c1ccc(-c2cccc(Cl)c2)o1	p97 inhibitor 18 (no result: Calb biofilm kill) | p97 inh conf inactive
CN1CCN(CCCNC(=O)c2cn(C3CCCCC3)c(=O)c3c2c2ccccc2n3C)CC1	p97 inhibitor 23 (no result: Calb biofilm kill) | p97 inh conf inactive
Cc1ccc(C)c(-n2c(-c3csc(C)c3C)n[nH]c2=S)c1	none
CCN(c1ccc(NC(=O)CN2C(=O)NC3(CCOc4ccccc43)C2=O)cc1)C(C)C (stereo not drawn)	none (no result: Calb biofilm kill)
O=C(c1ccc(Cn2cc(Cl)c([N+](=O)[O-])n2)cc1)N1CCN(Cc2ccccc2)CC1	none
COCCNC(=O)c1onc(CSc2ccccc2C)c1C(=O)O	none (no result: Calb biofilm kill)
Cc1cc(/C=C2\SC(=S)NC2=O)c(C)[nH]1	p97 inhibitor 15 | p97 inh conf inactive
CC(C)(C)Nc1c(-c2ccc(O)cc2)nc2ccc(Cl)cn12	none
CCO[C@@H]1OC(C(=O)N2CCCCCCC2)=C[C@H](c2cn(C(C)=O)c3ccccc23)[C@H]1CCCO	none
COc1ccc(-c2nc3c4ccccc4ccn3c2C=O)cc1	p97 inhibitor 15 | p97 inh conf inactive
O=C(O)c1ccc(-n2c(=O)c3ccccc3c3ccccc3c2=O)cc1	none
CN(C)S(=O)(=O)c1ccc2c(c1)nc(CCC(=O)O)n2C	p97 inhibitor 16 | p97 inh conf inactive
CCC(=O)Oc1ccc2oc(=O)cc(C)c2c1	none
COCCCNc1nc2nonc2nc1N1CCN2CCCC2C1 (stereo not drawn)	p97 inhibitor 16 | p97 inh conf inactive
CN(C)CC(CCCCC(CN(C)C)C(=O)c1ccccc1)C(=O)c1ccccc1 (stereo not drawn)	none
Cc1ccccc1C(=O)NC(CC(C)C)C(=O)NN1C(=O)c2ccccc2C1=O (stereo not drawn)	none
Cc1cc(NC(=O)c2ccc3c(c2)OCCO3)ccc1NC(=O)c1cc2ccccc2o1	p97 inhibitor 16 | p97 inh conf 15
O=c1cc2c(=O)oc3cc(O)c(O)oc3c2c(O)c1O	14-3-3 Bad PPI 89, p97 inhibitor 26 | p97 inh conf 23
COc1cccc(OC)c1OCCNC(C)(C)C	none (no result: Calb biofilm kill)
CCN(CC)S(=O)(=O)c1ccc(N2CCOCC2)c(NC(=O)CCC2CCCCC2)c1	none
Cc1[nH]c2ccccc2c1CN1CCC(Cc2ccccc2)CC1	none
Cc1c(O)ccc(C(=O)CN2CCN(Cc3ccc4c(c3)OCO4)CC2)c1O	p97 inhibitor 16 | p97 inh conf inactive
C/C(=N\NC(=O)c1ccc(NS(=O)(=O)c2cccs2)cc1)c1ccc(O)cc1O	p97 inhibitor 20 | p97 inh conf 20
Cc1cccc2cc(CNCC3CCCO3)c(Cl)nc12 (stereo not drawn)	none
CN(C)C=NC(=O)c1cn(-c2ccc(F)cc2)c(=O)c2ccccc12	p97 inhibitor 16 | p97 inh conf inactive
CC1=CC2=NC(=O)/C(=C\c3cccn3CCOc3ccccc3C)C(=N)N2O1	none
O=C1S/C(=C\c2ccc(O)c([N+](=O)[O-])c2)C(=O)N1Cc1cccc([N+](=O)[O-])c1	none
CC(C)[C@H](CO)Nc1nc(NCc2ccc(S(N)(=O)=O)cc2)c2ncn(C(C)C)c2n1	none (no result: PERK inhibitor, p97 inhibitor)
CCOC(=O)c1sc(NC(=O)c2c(C)nn(Cc3ccccc3)c2C)cc1C	p97 inhibitor 20 (no result: Calb biofilm kill) | p97 inh conf inactive
CCCCC(=Nc1ccc(N)cc1)C1=C(O)C(C(=O)OC)C(C)(C)CC1=O (stereo not drawn)	p97 inhibitor 18 (no result: Calb biofilm kill) | p97 inh conf inactive
Cn1ncc(Cl)c1C(=O)NC(=S)Nc1sc2c(c1C#N)CCCCC2	none (no result: Calb biofilm kill)
Nc1cccc(C(=O)N/N=C/c2ccsc2)c1	none
O=C(CSc1nc2ccccc2s1)Nc1cc(S(=O)(=O)N2CCOCC2)ccc1O	p97 inhibitor 17 | p97 inh conf inactive
O=C(O)c1cc(-c2c[nH]c3ccccc23)nc2cc3ccccc3cc12	p97 inhibitor 27 | p97 inh conf 27
Cc1ccc(NC(=S)N2CCCC(O)C2)cc1 (stereo not drawn)	p97 inhibitor 60 | p97 inh conf inactive
CCOC(=O)/C(=C/Nc1ccc(F)cc1)[N+](=O)[O-]	none
O=C(COc1ccc(C2SCCS2)cc1)NNC(=O)C(Cl)Cl	p97 inhibitor 26 | p97 inh conf inactive
Cc1cc(/C=C2\SC(=S)NC2=O)c(C)n1-c1cccc(O)c1	Hck Nef HTS 65, p97 inhibitor 18 | p97 inh conf 16
CC(=O)Nc1cc(OC(C)=O)c2nonc2c1OC(C)=O	p97 inhibitor 30 (no result: 14-3-3 Bad PPI, Calb biofilm kill, eIF4E-4G inh) | p97 inh conf 32
O=C(c1nc2ccccn2c1CN1CCCC(OCc2ccccc2)C1)N1CCCC1 (stereo not drawn)	none
C=CCN1C(=O)C(CC(=O)O)SC1=Nc1ccc(C)cc1 (stereo not drawn)	none
Cc1nnc(NC(=O)NC(C)N2C(=O)C3C4C=CC(C4)C3C2=O)s1 (stereo not drawn)	none (no result: Calb biofilm kill)
Cc1[nH][nH]c(=O)c1C(c1c(C)[nH][nH]c1=O)c1cn(Cc2ccc(Cl)c(Cl)c2)c2ccccc12	p97 inhibitor 42 | p97 inh conf inactive
COc1ccc(/C(N)=C/C(=O)C(C)(C)C)cc1	p97 inhibitor 34 (no result: Calb biofilm kill) | p97 inh conf inactive
Cc1cccc(CCNC(=O)C2CCN(S(=O)(=O)c3ccccc3)CC2)c1	none
CC(C)c1ccc(Nc2ncccc2C(=O)O)cc1	none
Cc1[nH]c2ccccc2c1/C=N/NC(=O)c1cc(-c2cccs2)[nH]n1	p97 inhibitor 16 | p97 inh conf 32
Cc1ccc(S(=O)c2ccc(NC(=O)C3CC3)cc2C#N)cc1 (stereo not drawn)	p97 inhibitor 17 | p97 inh conf inactive
CC(=O)Nc1cccc(-c2cn3ccc(C)cc3n2)c1	p97 inhibitor 17 | p97 inh conf 21
Cc1c(C(=O)N2CCCC2)sc(NC(=O)c2cccs2)c1C#N	none (no result: Calb biofilm kill)
O=[N+]([O-])c1cc(S(=O)(=O)C(F)(F)F)ccc1Sc1nc2ccccc2[nH]1	p97 inhibitor 20 (no result: Calb biofilm kill) | p97 inh conf 29
